From ChEMBL document CHEMBL1132168, “Cycloalkanecarboxylic esters derived from lysergol, dihydrolysergol-I, and elymoclavine as partial agonists and antagonists at rat 5-HT2A receptors: pharmacological evidence that the indolo[4,3-fg]quinoline system of the ergolines is responsible for high 5-HT2A receptor affinity” (J Med Chem, 1999) come the findings set out here.

Assay [1] deals with 5-hydroxytryptamine receptor 2A (Rattus norvegicus, UniProt P14842). Put plainly: Blocking 5-HT2A receptor-mediated contractions of rat tail artery. It counts as functional, tissue-based. As to conditions: read-out: pA2 (converted). Put shortly: (§1)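 Endothelium-denuded rat ventral caudal artery segments (4–5 mm), isometric, resting force 5 mN. Segments were primed once with 5-HT 1 μM during 120 min equilibration. Prazosin 30 nM and cocaine 6 μM were present throughout. Two cumulative 5-HT curves were run 60 min apart, the second after 30–60 min with antagonist. pKP by Marano–Kaumann; pA2 by Schild or as apparent pA2. Mean ± SEM, n segments, ≥2 animals.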
5-hydroxytryptamine receptor 2A, sequence (P14842 whole entry): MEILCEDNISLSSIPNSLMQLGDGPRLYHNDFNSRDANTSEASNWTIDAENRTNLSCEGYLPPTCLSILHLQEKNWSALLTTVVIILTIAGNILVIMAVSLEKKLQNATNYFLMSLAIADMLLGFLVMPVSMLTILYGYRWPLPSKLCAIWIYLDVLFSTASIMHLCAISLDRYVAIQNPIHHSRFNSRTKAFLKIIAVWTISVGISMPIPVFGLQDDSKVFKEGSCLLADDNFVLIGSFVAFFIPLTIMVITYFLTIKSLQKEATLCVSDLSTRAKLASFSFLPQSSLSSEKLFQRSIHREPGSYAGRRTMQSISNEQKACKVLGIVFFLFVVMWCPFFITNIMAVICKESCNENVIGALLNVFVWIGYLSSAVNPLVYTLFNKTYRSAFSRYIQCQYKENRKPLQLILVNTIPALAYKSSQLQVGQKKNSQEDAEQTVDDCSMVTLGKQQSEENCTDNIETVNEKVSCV

Assay [2] can be described thus: Specificity towards 5-HT2A receptor to that of alpha-1 adrenoceptor. The assay is classed as functional.
For assay [3], the target named is T1, Adrenergic receptor alpha-1 (Rattus norvegicus, UniProt P15823+P23944+P43140).
T1 sequence (P15823 whole entry): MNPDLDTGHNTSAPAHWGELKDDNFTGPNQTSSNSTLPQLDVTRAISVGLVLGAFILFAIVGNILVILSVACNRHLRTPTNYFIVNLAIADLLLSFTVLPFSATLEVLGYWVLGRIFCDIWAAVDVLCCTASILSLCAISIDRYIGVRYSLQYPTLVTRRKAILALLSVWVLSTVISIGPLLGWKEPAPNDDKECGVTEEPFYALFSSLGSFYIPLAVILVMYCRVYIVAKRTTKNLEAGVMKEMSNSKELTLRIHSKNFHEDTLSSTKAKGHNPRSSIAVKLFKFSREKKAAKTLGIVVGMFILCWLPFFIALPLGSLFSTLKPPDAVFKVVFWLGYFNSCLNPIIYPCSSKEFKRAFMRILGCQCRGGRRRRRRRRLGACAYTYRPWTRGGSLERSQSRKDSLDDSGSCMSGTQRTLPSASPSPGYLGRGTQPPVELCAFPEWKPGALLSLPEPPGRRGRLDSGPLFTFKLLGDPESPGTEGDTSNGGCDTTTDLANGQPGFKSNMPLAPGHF
T1 sequence (P23944 whole entry): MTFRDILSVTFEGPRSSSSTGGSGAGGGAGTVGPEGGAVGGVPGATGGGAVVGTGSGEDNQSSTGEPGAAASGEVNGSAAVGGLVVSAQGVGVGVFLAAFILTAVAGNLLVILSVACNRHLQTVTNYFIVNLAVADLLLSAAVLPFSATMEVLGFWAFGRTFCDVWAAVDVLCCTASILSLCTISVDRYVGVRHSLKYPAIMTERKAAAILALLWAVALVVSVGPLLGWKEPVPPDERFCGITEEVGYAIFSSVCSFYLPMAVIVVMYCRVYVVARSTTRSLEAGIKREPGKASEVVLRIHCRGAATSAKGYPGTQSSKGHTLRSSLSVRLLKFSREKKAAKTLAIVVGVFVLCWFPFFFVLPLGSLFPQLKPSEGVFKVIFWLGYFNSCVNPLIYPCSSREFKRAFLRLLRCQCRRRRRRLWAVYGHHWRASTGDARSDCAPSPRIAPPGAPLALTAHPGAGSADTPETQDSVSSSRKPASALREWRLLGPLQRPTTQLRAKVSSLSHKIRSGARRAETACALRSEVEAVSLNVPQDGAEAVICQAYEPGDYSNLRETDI
T1 sequence (P43140 whole entry): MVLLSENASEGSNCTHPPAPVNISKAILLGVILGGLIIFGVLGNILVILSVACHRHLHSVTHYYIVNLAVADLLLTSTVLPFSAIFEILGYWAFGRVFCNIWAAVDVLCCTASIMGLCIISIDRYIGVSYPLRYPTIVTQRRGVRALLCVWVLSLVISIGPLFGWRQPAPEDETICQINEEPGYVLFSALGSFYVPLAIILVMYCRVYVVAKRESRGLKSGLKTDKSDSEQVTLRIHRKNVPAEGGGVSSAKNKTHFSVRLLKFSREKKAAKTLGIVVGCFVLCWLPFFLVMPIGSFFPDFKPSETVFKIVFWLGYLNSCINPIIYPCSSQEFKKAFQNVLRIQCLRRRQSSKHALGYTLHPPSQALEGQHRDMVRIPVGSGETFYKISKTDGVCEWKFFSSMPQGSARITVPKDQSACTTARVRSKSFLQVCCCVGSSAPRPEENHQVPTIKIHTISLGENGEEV
In words: Ability to block alpha-1 adrenergic receptor-mediated contractions of rat aorta. The assay is classed as functional. Put shortly: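 Endothelium-denuded rat thoracic aorta rings (4–6 mm) in modified Krebs-Henseleit, 37 °C, 95% O2/5% CO2, with (R,S)-propranolol 1 μM. Resting force 20 mN. During 140 min equilibration, rings were stimulated twice with (R)-phenylephrine 100 nM. Two cumulative phenylephrine contraction curves were run, without and then with antagonist added 30 min before.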

Assay [4] concerns the target 5-hydroxytryptamine receptor 2A (Rattus norvegicus) (UniProt P14842). Put plainly: Effectiveness in blocking 5-HT2A receptor-mediated contractions of rat tail artery. It counts as functional, tissue-based. Put shortly:
as §1

5-hydroxytryptamine receptor 2A (Rattus norvegicus), sequence (P14842 whole entry): as the sequence (P14842 whole entry) above

As for `CC(C)n1cc2c3c(cccc31)[C@H]1C[C@@H](C)CN(C)[C@@H]1C2.O=C(O)/C=C\C(=O)O`, the Kb in assay [1] was 3.16 nM. Further, the Specificity in assay [2] came out at 63. In addition, the pA2 (commonly the negative logarithm of the molar antagonist concentration that doubles the agonist concentration needed for the same response) in assay [3] stood at 6.7.
For `CC(C)n1cc2c3c(cccc31)[C@H]1C[C@@H](COC(=O)C3CCCCCC3)CN(C)[C@@H]1C2.O=C(O)/C=C\C(=O)O`, the Kb in assay [1] is 89.1 nM. The compound also registered a Specificity in assay [2] of 186. Further, in assay [3], the pA2 was found to be 4.78.
Turning to `CC(C)n1cc2c3c(cccc31)[C@H]1C=C(COC(=O)C3CCCC3)CN(C)[C@@H]1C2.O=C(O)/C=C\C(=O)O`, the Kb in assay [1] was 8.91 nM. Further, the Specificity in assay [2] amounted to 1440. The compound also displayed a pA2 in assay [3] of 4.89.
On to `CC(C)n1cc2c3c(cccc31)[C@H]1C=C(COC(=O)C3CCCCCC3)CN(C)[C@@H]1C2.O=C(O)/C=C\C(=O)O`, for which the Kb in assay [1] was 17 nM. Moreover, in assay [2], the Specificity was > 1860. In addition, the pA2 in assay [3] is reported as < 4.5.
Taken in the same sequence, the figures for `CC(C)n1cc2c3c(cccc31)C1=C[C@@H](COC(=O)C3CCCCC3)CN(C)[C@@H]1C2.O=C(O)/C=C\C(=O)O` were 12 nM, 1410 and 4.77.
For `CC1=C[C@@H]2c3cccc4c3c(cn4C(C)C)C[C@H]2N(C)C1.O=C(O)/C=C\C(=O)O`, the Kb in assay [1] is 1.45 nM. This compound also had a Specificity in assay [2] of 316. Besides, the pA2 in assay [3] is recorded as 6.34.
Turning to `CN1CC(COC(=O)C2CCCCC2)=C[C@@H]2c3cccc4[nH]cc(c34)C[C@H]21.O=C(O)/C=C\C(=O)O`, in assay [1], the Kb was 39.8 nM. For the same compound, the Specificity in assay [2] was found to be 32. Moreover, the pA2 in assay [3] was found to be 5.89.
The corresponding values for `CC(C)n1cc2c3c(cccc31)[C@H]1C[C@@H](COC(=O)C3CCCCC3)CN(C)[C@@H]1C2.O=C(O)/C=C\C(=O)O` are 72.4 nM, 355 and 4.59.
For `CN1C[C@H](COC(=O)C2CCCCCC2)C[C@@H]2c3cccc4[nH]cc(c34)C[C@H]21.O=C(O)/C=C\C(=O)O`, the pKp in assay [4] is 7.1. The Specificity in assay [2] came out at 174. In assay [3], this compound showed a pA2 of 4.86.
Regarding `CN1C[C@H](COC(=O)C2CC2)C[C@@H]2c3cccc4[nH]cc(c34)C[C@H]21.O=C(O)/C=C\C(=O)O`, the pKp in assay [4] amounted to 7.67. The same compound gave a Specificity in assay [2] of 3. In assay [3], the pA2 is listed as 7.2.
Take `COC1CCC(C(=O)OCC2=C[C@@H]3c4cccc5c4c(cn5C(C)C)C[C@H]3N(C)C2)CC1.O=C(O)/C=C\C(=O)O` (stereo partly specified): in assay [1], the Kb was 11.5 nM. The compound also displayed a Specificity in assay [2] of 1260. Moreover, the pA2 in assay [3] is recorded as 4.84.
`CN1C[C@H](COC(=O)C2CCCCC2)C[C@@H]2c3cccc4[nH]cc(c34)C[C@H]21.O=C(O)/C=C\C(=O)O` gave a pKp in assay [4] of 7.34. Also, in assay [2], the Specificity was 52. This compound yielded a pA2 in assay [3] of 5.62.
Regarding `CC(C)n1cc2c3c(cccc31)[C@H]1C[C@@H](COC(=O)C3CCCC3)CN(C)[C@@H]1C2.O=C(O)/C=C\C(=O)O`, the Kb in assay [1] is 22.4 nM. The compound also registered a Specificity in assay [2] of 933. This compound returned a pA2 in assay [3] of 4.68.
Consider `CN1C[C@H](COC(=O)C2CCCC2)C[C@@H]2c3cccc4[nH]cc(c34)C[C@H]21.O=C(O)/C=C\C(=O)O`, for which the pKp in assay [4] is 7.5. This compound gave a Specificity in assay [2] of 35. The same compound gave a pA2 in assay [3] of 5.95.
Take `CN1CC(COC(=O)C2CCC2)=C[C@@H]2c3cccc4[nH]cc(c34)C[C@H]21.O=C(O)/C=C\C(=O)O`: the Kb in assay [1] was 77.6 nM. The compound further showed a Specificity in assay [2] of 5. Moreover, the pA2 in assay [3] was 6.42.
For the compound `CC(C)n1cc2c3c(cccc31)[C@H]1C[C@@H](COC(=O)C3CCC3)CN(C)[C@@H]1C2.O=C(O)/C=C\C(=O)O`, in assay [1], the Kb is 8.71 nM. Moreover, in assay [2], the Specificity came to 2950. Besides, the pA2 in assay [3] worked out at 4.59.
For the compound `COC1CCC(C(=O)OCC2=C[C@@H]3c4cccc5[nH]cc(c45)C[C@H]3N(C)C2)CC1.O=C(O)/C=C\C(=O)O` (stereo partly specified), the Kb in assay [1] is 47.9 nM. For the same compound, the Specificity in assay [2] is 12. The compound also yielded a pA2 in assay [3] of 6.32.
Regarding `CN1CC(COC(=O)C2CCCC2)=C[C@@H]2c3cccc4[nH]cc(c34)C[C@H]21.O=C(O)/C=C\C(=O)O`, the Kb in assay [1] is 49 nM. This compound came in with a Specificity in assay [2] of 21. The compound also returned a pA2 in assay [3] of 5.99.
For the compound `CC(C)n1cc2c3c(cccc31)[C@H]1C=C(COC(=O)C3CCC3)CN(C)[C@@H]1C2.O=C(O)/C=C\C(=O)O`, the Kb in assay [1] was 9.33 nM. In assay [2], this compound gave a Specificity of 2180. The same compound displayed a pA2 in assay [3] of 4.69.
Regarding `CO[C@H]1CC[C@H](C(=O)OCC2=C[C@@H]3c4cccc5c4c(cn5C(C)C)C[C@H]3N(C)C2)CC1.O=C(O)/C=C\C(=O)O`, the Kb in assay [1] is 7.41 nM. Further, the Specificity in assay [2] worked out at 2880. The same compound displayed a pA2 in assay [3] of 4.67.
`CC(C)n1cc2c3c(cccc31)C1=C[C@@H](COC(=O)C3CCC3)CN(C)[C@@H]1C2.O=C(O)/C=C\C(=O)O`: the Kb in assay [1] was 6.03 nM. The same compound registered a Specificity in assay [2] of 2950. This compound also registered a pA2 in assay [3] of 4.75.
For the compound `CO[C@H]1CC[C@H](C(=O)OCC2=C[C@@H]3c4cccc5[nH]cc(c45)C[C@H]3N(C)C2)CC1.O=C(O)/C=C\C(=O)O`, in assay [1], the Kb is 57.5 nM. In assay [2], this compound came in with a Specificity of 17. The compound further showed a pA2 in assay [3] of 6.
Consider `CN1C[C@H](COC(=O)C2CCC2)C[C@@H]2c3cccc4[nH]cc(c34)C[C@H]21.O=C(O)/C=C\C(=O)O`, for which the pKp in assay [4] was determined as 7.3. In addition, the Specificity in assay [2] was determined as 5. In assay [3], this compound had a pA2 of 6.59.
For the compound `CC(C)n1cc2c3c(cccc31)[C@H]1C=C(COC(=O)C3CCCCC3)CN(C)[C@@H]1C2.O=C(O)/C=C\C(=O)O`, the Kb in assay [1] was 15.8 nM. In assay [2], this compound came in with a Specificity of 1410. The same compound displayed a pA2 in assay [3] of 4.65.
The corresponding values for `CN1CC(COC(=O)C2CCCCCC2)=C[C@@H]2c3cccc4[nH]cc(c34)C[C@H]21.O=C(O)/C=C\C(=O)O` are 10.7 nM, 832 and 5.05.
For `CC(C)n1cc2c3c(cccc31)C1=C[C@@H](COC(=O)C3CCCC3)CN(C)[C@@H]1C2.O=C(O)/C=C\C(=O)O`, in assay [1], the Kb is 5.62 nM. In addition, in assay [2], the Specificity turned out to be 4790. The pA2 in assay [3] is given as 4.57.
Take `CC(C)n1cc2c3c(cccc31)C1=C[C@@H](COC(=O)C3CC3)CN(C)[C@@H]1C2.O=C(O)/C=C\C(=O)O`: in assay [1], the Kb is 1.82 nM. This compound also displayed a Specificity in assay [2] of 4570. For the same compound, in assay [3], the pA2 was found to be 5.08.
